Screening results deposited in PubChem BioAssay by The Scripps Research Institute Molecular Screening Center.
Rows were chosen to be rich in hits. Some 3.7% of all compounds tested hit in one or more screens of this group.
core dimer inh: inhibitors of HCV core protein dimerization, primary screen, biochemical, TR-FRET, high-throughput; 300,000 compounds, 0.33% hits; TR-FRET GST/Flag-core106 dimerization, 1536-well; inhibition, % at 5 µM; AID 1899, 2009;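 active means inhibition above the mean of all tested compounds plus 3 SD, set per screening campaign, cut at about 45% in these data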
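Material: GST/Flag-tagged HCV core106 proteins. Incubation: 4 h, 22.5 °C incubation. Read-out basis: inhibition (%) from 671 over 617 nm ratio. Measured by: TR-FRET, excitation 340 nm, emission 617 and 671 nm.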
NS3 helicase inh: inhibitors of HCV NS3 helicase, primary screen, biochemical, Cy5 molecular beacon fluorescence; 290,000 compounds, 0.56% hits; Hepatitis C virus NS3 helicase; NS3 helicase DNA unwinding; inhibition, % at 10.9 µM;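 active means inhibition above the mean of all tested compounds plus 3 SD, set per campaign, cut at about 35% in these data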;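 further: 0% = DMSO wells and 100% = thioflavine S control wells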
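Material: hepatitis C virus NS3 helicase domain fragment enzyme; measured by: Cy5 fluorescence, 0 and 60 min reads; control set: DMSO and thioflavine S; incubation: 60 min unwinding reaction at 25 °C after ATP addition; read-out basis: % inhibition from 60/0 min fluorescence ratio, DMSO 0%, thioflavine S 100%; repeats: singlicate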
rCAG RNA binder: binders of r(CAG) RNA repeats, primary screen, biochemical, fluorescence. r(CAG) RNA repeat, TO-PRO-1 dye displacement fluorescence. inhibition, % at 3 µM. 370,000 compounds, 1.3% hits;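 active means inhibition above the plate cutoff, the mean of all test compounds on that plate plus 3 SD, cut at about 35% in these data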;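 further: 0% = DMSO alone and 100% = 100 µM mitoxantrone as full dye displacement; higher means more dye released from RNA so lower well fluorescence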
TAAR1 antagonist: human TAAR1 antagonists, primary screen, Fluo-8 calcium fluorescence, CHO RD-HGA16 cells | 360,000 compounds, 1.5% hits | AID 624466, 2012 | Trace amine-associated receptor 1 (Homo sapiens), Q96RJ0 | inhibition, % at 3 µM | antagonist;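 active means inhibition above a per-plate cutoff, the mean inhibition of test compounds on that plate plus 3 SD, cut at about 49% in these data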;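 further: 0% = DMSO plus EC80 beta-PEA response and 100% = DMSO alone without agonist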
Target sequence (Q96RJ0 whole entry, looked up): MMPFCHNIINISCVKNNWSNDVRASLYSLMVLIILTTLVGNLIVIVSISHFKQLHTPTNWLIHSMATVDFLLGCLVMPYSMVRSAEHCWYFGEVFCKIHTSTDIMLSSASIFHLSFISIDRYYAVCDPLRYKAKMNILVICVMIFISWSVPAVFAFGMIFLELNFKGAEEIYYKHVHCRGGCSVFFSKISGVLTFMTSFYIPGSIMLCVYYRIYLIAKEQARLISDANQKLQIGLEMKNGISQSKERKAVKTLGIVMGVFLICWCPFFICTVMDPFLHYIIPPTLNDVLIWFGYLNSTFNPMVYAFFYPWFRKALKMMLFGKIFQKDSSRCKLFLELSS
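System: RD-HGA16 CHO cells with stable hTAAR1 and Gα16 | Probe or stimulus: EC80 β-phenethylamine stimulus | Dosing: 3 µM, single point | Times: Dye loading 75 min at 37 °C, then 30 min room temperature | Measured by: Fluo-8 calcium-sensitive fluorescence | Read-out basis: % inhibition of agonist calcium response | Replicates: n of 1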
TAAR1 ag: human TAAR1 agonists, primary screen, Fluo-8 calcium fluorescence, CHO RD-HGA16 cells | activation, % at 3 µM | vehicle wells 0%, saturating PEA agonist 100% | Trace amine-associated receptor 1 (Homo sapiens), Q96RJ0 | 360,000 compounds, 0.99% hits;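 active means activation above the mean activation of all test compounds in the run plus 3 SD, cut at about 38% in these data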
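Repeats: no replicates (n 1) | Material: CHO-derived RD-HGA16 cells with stable Gα16 and human TAAR1 | Technique: Kinetic Fluo-8 calcium fluorescence | Schedule: 17-24 h seeding, 75 min 37 °C dye, 30 min RT | Evaluation: % activation from peak over basal fluorescence ratio, DMSO-to-PEA scaled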
TAAR1 ag confirm: human TAAR1 agonists, retest of hits, confirmation, Fluo-8 calcium fluorescence, CHO RD-HGA16 cells | shares compounds with TAAR1 ag | scaled: DMSO 0%, maximal phenethylamine 100% | activation, % at 3 µM | 2,400 compounds, 82% hits | AID 651783, 2012;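 active means activation above a cutoff set at the run's mean compound activation plus 3 SD, cut at about 39% in these data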
Ga16 nonsel ag: nonselective calcium mobilization agonists, CHO-Ga16 cells, counter-screen for hTAAR1 agonist project, cell-based, fluorescence, CHO-Ga16 parental line; shares compounds with TAAR1 ag; Fluo-8 calcium fluorescence; normalized to maximal ATP response, DMSO zero; activation, % at 3 µM; 2,400 compounds, 50% hits;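 active means activation above the run cutoff, the mean activation over all tested wells plus 3 SD, cut at about 12% in these data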;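 further: 0% = DMSO wells and 100% = maximal ATP response on the peak over basal ratio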
TAAR1 desens: TAAR1 desensitization by agonist hits, confirmation, counter-screen for TAAR1 agonist project, cell-based, fluorescence, tachyphylaxis; inhibition, % at 3 µM; 2,400 compounds, 46% hits; shares compounds with TAAR1 ag; CHO RD-HGA16 hTAAR1, Fluo-8 calcium, beta-PEA response inhibition;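 active means inhibition above the run cutoff, the mean inhibition of all test compounds plus 3 SD, cut at about 49% in these data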;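 further: beta-PEA stimulus applied at its EC80; loss of beta-PEA calcium signal after compound pretreatment read as receptor desensitization; 0% = DMSO with beta-PEA at EC80 and 100% = DMSO alone without agonist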
Ga16 antag count: inhibition of ATP-evoked calcium response in CHO-Ga16 cells, counter-screen for TAAR1 agonist project, cell-based, fluorescence | shares compounds with TAAR1 ag | CHO-Ga16 ATP-induced calcium, Fluo-8 fluorescence | inhibition, % at 3 µM | 2,400 compounds, 39% hits | AID 651952, 2012;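 active means inhibition above the plate's mean compound inhibition plus 3 SD, computed per plate, cut at about 22% in these data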;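 further: 0% = EC80 ATP with DMSO and 100% = DMSO wells without ATP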
Numbers without * were called inactive; · = no result shown.

SMILES | core dimer inh | NS3 helicase inh | rCAG RNA binder | TAAR1 antagonist | TAAR1 ag | TAAR1 ag confirm | Ga16 nonsel ag | TAAR1 desens | Ga16 antag count
O=C1[C@@H](CCc2ccccc2)[C@@H]2c3cc4ccccc4cc3C=NN2[C@@H]2c3cc4ccccc4cc3C=NN12 | · | · | 5.8 | · | · | · | · | · | ·
O=C(N[C@@H](Cc1cccnc1)C(=O)N1CCC[C@H]1C(=O)NCCc1ccccc1Cl)c1ccc(Cl)cc1Cl | · | · | -0.5 | 65.5* | 65.5* | 72.3* | 1.5 | 88.8* | -1.0
COc1ccc(Cn2c(SCc3ccccc3C)nc3cc(OC)c(OC)cc3c2=N)cc1 | -8.9 | -91.7 | 16.0 | 9.4 | 51.7* | 71.3* | 30.6* | 46.7 | 33.6*
O=C(O)COCC(=O)Nc1cc(C(F)(F)F)cc(C(F)(F)F)c1 | -5.2 | -2.9 | -0.8 | -22.8 | 12.4 | · | · | · | ·
Cc1ccccc1CN1CCCCC(NC(=O)C2CCCCC2)C1=O (configuration not stated) | · | · | 1.6 | · | · | · | · | · | ·
Cc1cc(C)c(C#N)c(SCC(O)CS(=O)(=O)Cc2ccccc2)n1 (configuration not stated) | -0.7 | -6.8 | -1.3 | 11.9 | 14.4 | · | · | · | ·
CCOc1ccc(-n2c(SCC(=O)Nc3cc4oc5ccccc5c4cc3OC)nnc2-c2cccc(Cl)c2)cc1 | · | · | 7.1 | · | · | · | · | · | ·
CCC1CN(C(=O)N2CCC(C(=O)NCCc3ccccc3)CC2)c2ccccc2O1 (configuration not stated) | -0.5 | -6.0 | -10.2 | 57.8* | 53.0* | 84.2* | 15.7* | 83.0* | 34.2*
FC(F)(F)c1cc(CCN2CCNC[C@@H]2c2ccccc2)cc(C(F)(F)F)c1 | · | · | 4.7 | 27.0 | 44.9* | 34.3 | 7.2 | 4.7 | 13.4
C=CCN1C(=O)[C@H](CC(=O)N2CCSCC2)[C@@]2(C(=O)OCC)CCCC=C12 | · | · | 0.7 | · | · | · | · | · | ·
COc1ccc(-c2nnc(SCc3cccc(F)c3)n2-c2ccccc2)cc1 | · | · | 2.8 | · | · | · | · | · | ·
COc1ccc(-c2cc(C(=O)N=Nc3c(O)[nH]c4ccccc34)[nH]n2)cc1 | · | · | 24.7 | · | · | · | · | · | ·
O=C(NCC(c1ccco1)N1CCc2ccccc2C1)c1ccc(F)cc1 (configuration not stated) | 2.6 | · | 2.7 | -17.7 | 46.2* | 19.4 | 0.6 | 0.9 | 10.9
COCc1[nH]nc2c1C(c1ccccc1)N(Cc1ccccc1)C2=O (configuration not stated) | · | · | 1.3 | -3.4 | -0.1 | · | · | · | ·
CCOc1ccc(-n2c(SCC(=O)Nc3ccc4c(c3)c3ccccc3n4CC)nnc2-c2cccnc2)cc1 | · | · | 15.1 | · | · | · | · | · | ·
NC(=O)Nc1ccc(C(=O)OCC(=O)c2c[nH]c3ccccc23)cc1 | · | · | 10.3 | 3.5 | 47.7* | 59.1* | 0.5 | 14.9 | 12.9
O=C(CN(CCc1ccccc1)S(=O)(=O)c1cccs1)N1CCOCC1 | · | · | 1.4 | · | · | · | · | · | ·
COC(=O)c1nc[nH]c1[N+](=O)[O-] | · | · | 2.9 | -10.5 | 3.3 | · | · | · | ·
CC(C)(C)c1ccc(C(=O)NNC(=S)NC(=O)c2cccnc2)cc1 | 8.8 | 2.0 | 10.6 | 35.3 | 85.9* | 49.2* | 46.9* | 38.4 | 27.6*
Cc1cc(OCc2cc(C(=O)N3CCN(CC4CC4)CC3)no2)cc(C)c1Cl | -8.8 | -88.5 | -3.3 | -5.7 | 4.4 | · | · | · | ·
COc1ccc(C(c2nnnn2CCc2ccccc2)N2CCN(C3CCCC3)CC2)cc1 (configuration not stated) | -2.0 | -8.6 | -7.7 | 54.2* | 71.3* | 85.3* | 1.6 | 60.7* | 5.6
COC(=O)C1CN(Cc2ccccc2)CCS(=O)(=O)N1Cc1ccc(F)cc1 (configuration not stated) | · | · | -0.2 | · | · | · | · | · | ·
O=C(Nc1ccc(C(F)(F)F)cc1)c1ccccc1 | · | · | 3.0 | 63.3* | 52.2* | 17.1 | 11.6* | 37.1 | 12.3
c1ccc(CC2CCCNC2)cc1 (configuration not stated) | 4.6 | -4.3 | 1.1 | 18.5 | 43.7* | 60.9* | -0.5 | 32.7 | 7.4
O=C(CCc1ccccc1)N[C@H]1C(=O)CCC[C@]12C(=O)N(Cc1ccccc1)c1ccccc12 | · | · | -0.1 | · | · | · | · | · | ·
SMILES | core dimer inh | NS3 helicase inh | rCAG RNA binder | TAAR1 antagonist | TAAR1 ag | TAAR1 ag confirm | Ga16 nonsel ag | TAAR1 desens | Ga16 antag count
NS(=O)(=O)c1ccc(NC(=S)NCCc2ccccc2)cc1 | 0.1 | -1.0 | 3.3 | 32.5 | 54.2* | 81.8* | 1.3 | 68.3* | 4.3
COC(=O)c1c(-c2ccc(C)cc2)csc1NC(=O)c1c(-c2ccccc2)noc1C | 14.4 | -9.4 | 5.6 | 6.0 | 4.7 | · | · | · | ·
O[C@H](COc1ccccc1)CN1CCC(C(O)(c2ccccc2)c2ccccc2)CC1 | · | · | 0.1 | · | · | · | · | · | ·
O=C1CC(NCCc2ccccc2)C(=O)N1CCc1ccccc1 (configuration not stated) | -6.7 | -8.9 | -5.5 | 10.3 | 61.4* | 63.1* | 2.5 | 11.3 | 14.1
COC(=O)[C@@]12CCCCC3=C1N(CCC3)C(=O)[C@H]2CC(=O)NCc1ccccc1 | · | · | -0.1 | · | · | · | · | · | ·
CCCCCNC(=O)C1CC=CCC1C(=O)O (configuration not stated) | 1.7 | -3.0 | 1.6 | -4.5 | 49.0* | 33.3 | 2.7 | 9.5 | 5.8
